Assay outcomes as filed in PubChem BioAssay.
Sampled rows, rich in hits. Any-hit rate of the full collection: about 2.9%.
H9c2 TAG inh = inhibitors of triacylglycerol accumulation | 230,000 tested, 0.66% active | AID 651582 | H9c2 cells, Nile Red lipid (TAG) fluorescence; cells loaded with 200 µM oleic acid | inhibition, % at 12.5 µM;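 active = pattern-corrected inhibition of lipid staining of at least 50% with the nuclear-stain viability signal not falling by more than 50%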
GalR3 antagonist = antagonists of human GalR3. O60755. HEK293 GalR3-CNG cAMP membrane potential fluorescence; galR3 body fused to GalR1 C-terminus. inhibition, % at 3 µM. 360,000 tested, 0.44% active. AID 651719;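 active = inhibition above the screen-wide average plus 3 SD, cut at about 13% in these data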;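 also: forskolin and galanin both at EC90 stimulate the cells; cAMP rise reported by CNG channel membrane potential dye signal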
Target sequence (O60755 1-299 limits assumed): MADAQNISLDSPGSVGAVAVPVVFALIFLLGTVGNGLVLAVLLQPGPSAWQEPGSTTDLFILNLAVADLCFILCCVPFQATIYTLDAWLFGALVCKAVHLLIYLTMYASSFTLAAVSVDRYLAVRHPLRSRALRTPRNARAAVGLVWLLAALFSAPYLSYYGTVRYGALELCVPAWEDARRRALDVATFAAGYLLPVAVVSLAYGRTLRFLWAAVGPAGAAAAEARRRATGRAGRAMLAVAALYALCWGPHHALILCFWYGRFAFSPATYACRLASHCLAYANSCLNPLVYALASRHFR
MC4R ag barr = activates human MC4R beta-arrestin recruitment; U2OS MC4R beta-arrestin complementation, luminescence; percent of melanotan II response, DMSO zero; 360,000 tested, 0.98% active; activation, % at 8.9 µM; AID 540308; P32245;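 active = activation above a per-plate cutoff, the mean activation of sample wells on that plate plus 3 SD, cut at about 8% in these data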
Target sequence (P32245 whole entry, looked up): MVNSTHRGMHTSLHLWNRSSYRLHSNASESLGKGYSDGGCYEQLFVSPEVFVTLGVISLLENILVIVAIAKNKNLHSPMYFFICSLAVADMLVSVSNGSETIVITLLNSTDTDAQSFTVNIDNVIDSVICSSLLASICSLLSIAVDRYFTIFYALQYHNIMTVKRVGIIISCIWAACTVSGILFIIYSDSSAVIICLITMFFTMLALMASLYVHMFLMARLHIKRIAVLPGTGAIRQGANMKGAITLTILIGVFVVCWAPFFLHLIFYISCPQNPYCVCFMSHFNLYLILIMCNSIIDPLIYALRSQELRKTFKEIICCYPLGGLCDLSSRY
Efflux pump inh = antifungal efflux pump inhibition, Nile Red retention | S. cerevisiae Candida pump triplex | inhibition, % at 10 µM | 330,000 tested, 0.44% active | AID 485275;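 active = plate passing quality check with inhibition over a set limit, or well fluorescence over plate mean plus 4 SD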;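 also: Nile Red retained in pooled yeast measured as flow cytometry median fluorescence; higher means more Nile Red kept so more efflux inhibition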
MC4R antagonist = blocks human MC4R cAMP signaling. MC4R-expressing cells, MTII-stimulated cAMP, LANCE TR-FRET. AID 540295. P32245. inhibition, % at 6.5 µM. 360,000 tested, 0.48% active;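 active = inhibition above its plate's cutoff, the mean of tested wells on that plate plus 3 SD, cut at about 29% in these data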
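Assay system: U2OS-MC4R stable cell line; Also added: Melanotan II; Technique: Eu-cAMP/anti-cAMP TR-FRET, emission 671 nm; Times: 30-min compound, 1-h challenge, 1-h detection, room temperature.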
Calb FLC = C. albicans growth modulation with fluconazole; C. albicans CaCi-2 + fluconazole, Alamar Blue growth, 48 h; 300,000 tested, 0.57% active; growth inhibition, % (test concentration not listed);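 active = growth inhibition above about 58% in most replicates, limit read from the data, passing the limit was not always enough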;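 also: all wells also contain fluconazole at 8 µg/ml as a sub-toxic cotreatment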
Cmpd fluor yeast = flagged as fluorescent in efflux inhibitor counter-screen. shares compounds with Efflux pump inh. fluorescence ratio to DMSO, % at 10 µM. 1,700 tested, 4% active. S. cerevisiae AD/pABC3, compound fluorescence, flow cytometry. AID 588517;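 active = fluorescence ratio to DMSO above its plate's cutoff, the plate mean ratio plus 5 SD, cut at about 210% in these data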;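 also: unstained yeast with no Nile Red so the signal is compound autofluorescence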
CaMdr1 efflux inh = blocks the Candida albicans Mdr1 efflux pump in yeast; inhibition, % at 10 µM; shares compounds with Efflux pump inh; 1,700 tested, 1% active; S. cerevisiae AD/CaMDR1, Nile Red efflux, flow cytometry; AID 588518; in the data active = inhibition above about 26%;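 also: higher means more Nile Red retained so more efflux inhibition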
CaCdr2 efflux inh = blocks the Candida albicans Cdr2 efflux pump in yeast; shares compounds with Efflux pump inh; S. cerevisiae AD/CaCDR2, Nile Red retention, flow cytometry; 1,700 tested, 4% active; Nile Red retention ratio vs DMSO, % at 10 µM; in the data active = Nile Red retention ratio vs DMSO above about 190%;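 also: higher ratio means more blocking of Cdr2 efflux of the dye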
CaCdr1 efflux inh = blocks the Candida albicans Cdr1 efflux pump in yeast. shares compounds with Efflux pump inh. S. cerevisiae AD/CaCDR1, Nile Red efflux, flow cytometry. inhibition, % at 10 µM. 1,700 tested, 1% active;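 active = inhibition above the screen-wide mean plus twice its standard deviation, cut at about 32% in these data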
Hits are given with their value; - = inactive; . = no result shown; + = active, no number.

SMILES	H9c2 TAG inh	GalR3 antagonist	MC4R ag barr	Efflux pump inh	MC4R antagonist	Calb FLC	Cmpd fluor yeast	CaMdr1 efflux inh	CaCdr2 efflux inh	CaCdr1 efflux inh
Cc1ccc(NC(C(=O)c2ccccc2)c2ccccc2)cc1 (configuration not stated)	-	-	-	.	-	.	.	.	.	.
COc1ccc(C(C)n2c(C)c3c(C)nnc(C)c3c2C)cc1 (configuration not stated)	.	-	-	6.7	-	-	-	-	-	-
CC(C)c1ccc(NC(=O)COC(=O)Cn2cnc3c2c(=O)n(C)c(=O)n3C)cc1	-	-	-	.	-	.	.	.	.	.
CC(C)CC(N)c1csc(Nc2ccc(C(=O)N(C)Cc3ccccc3)cn2)n1 (configuration not stated)	-	-	-	.	-	.	.	.	.	.
CC1=C(C(=O)N(C(C)C)C(C)C)CC(CC(=O)NCc2ccco2)C(=O)N1CCC1=CCCCC1 (configuration not stated)	.	-	.	.	.	.	.	.	.	.
C/C(=N\NC(=O)CCCNc1ccccc1)c1ccncc1	-	-	-	1.1	-	-	-	-	-	-
O=C(NCCc1ccccc1Cl)[C@@H]1CCCN1C(=O)[C@@H](NS(=O)(=O)c1ccc(F)cc1F)c1ccccc1	.	-	.	.	.	.	.	.	.	.
CCOC(=O)N1CCN(C(=O)C[C@@H]2C[C@@]3(C(=O)OCC)CCCC=C3N(Cc3ccc4c(c3)OCO4)C2=O)CC1	.	-	.	.	.	.	.	.	.	.
Cc1cc(C)c2nc(-c3ccccn3)cc(C(=O)NCCc3ccc(S(N)(=O)=O)cc3)c2c1	-	-	-	-	-	-	.	.	.	.
CC(=O)Nc1ccccc1OC(C)C(=O)NC(C)c1ccc(F)cc1 (configuration not stated)	.	-	-	5.8	-	-	-	-	-	-
O=C(CSc1ccc(Br)cc1)N1CCN(S(=O)(=O)c2ccccc2)CC1	-	-	-	2.0	-	-	-	-	-	-
O=C(Cc1ccc(Cl)cc1)c1c[nH]c(C(=O)NCCCn2ccnc2)c1	-	-	-	0.6	-	-	-	-	-	-
O=C(CO/N=C/c1cccc([N+](=O)[O-])c1)NC1CCCCC1	.	-	-	8.3	-	-	-	-	-	-
O=C(Nc1ccccc1O)c1ccccc1O	-	-	-	1.1	-	-	-	-	-	-
CNC(=O)N(O)C1N(c2ccccc2)C(=S)SC1(C)C (configuration not stated)	.	-	-	8.0	-	-	-	-	-	-
COc1cccc(C(NC(C)=O)c2nc(-c3ccc(F)c(Cl)c3)cs2)c1 (configuration not stated)	-	-	-	.	-	.	.	.	.	.
Cc1ccc(-c2nc(NC(=O)CSc3nnc(C)s3)ns2)cc1	.	-	-	-	-	-	.	.	.	.
COc1ccc(NC(=O)Nc2cccc3c2O[C@H](CN(C)C(=O)Nc2ccc(OC)cc2)[C@@H](C)CN([C@H](C)CO)C3=O)cc1	-	-	-	-	-	.	-	-	-	-
CCOc1ccc(N(CC(=O)NC2CCCCC2)C(=O)CSc2nnc(COc3ccccc3)o2)cc1	-	-	-	-	-	-	.	.	.	.
COc1ccc(-c2nc(NC(=O)CSc3nnc(C)s3)ns2)cc1	.	.	-	0.8	-	-	-	-	-	-
COc1ccc(C(C(=O)NC(C)(C)C)N(C(=O)CCC(=O)Nc2cc(C)on2)c2cccc(F)c2)cc1 (configuration not stated)	.	-	-	-	-	-	-	-	-	-
O=C(C[C@H]1C(=O)N(Cc2ccccc2)C[C@@H]1c1ccc(Br)cc1)Nc1ccc(Br)cc1	-	-	-	.	-	.	.	.	.	.
COc1ccc(NC(=O)CSc2nnc(Cc3cccn3C)n2CCc2ccccc2)c(OC)c1	.	.	-	6.7	-	-	-	-	-	-
NC1=NC[C@H](Cc2ccc(O)cc2)N1CC1CCCCC1	-	-	-	-	-	-	-	-	-	-
CCOc1cc(C2C3=C(CCCC3=O)Nc3nc(C(=O)OC)nn32)ccc1OC (configuration not stated)	.	-	-	1.4	-	-	-	-	-	-
SMILES	H9c2 TAG inh	GalR3 antagonist	MC4R ag barr	Efflux pump inh	MC4R antagonist	Calb FLC	Cmpd fluor yeast	CaMdr1 efflux inh	CaCdr2 efflux inh	CaCdr1 efflux inh
CCCCOCC1CN(CCCC)S(=O)(=O)c2c(Oc3ccc(C)cc3)cccc2O1 (configuration not stated)	.	-	.	.	.	.	.	.	.	.
CCn1cc(C(=O)O)c(=O)c2cnc(N3CCN(C(=S)NC(=O)c4ccccc4)CC3)nc21	-	-	-	0.8	-	-	-	-	-	-
CCOc1ccc(-c2c(C(=O)N/N=C/c3ccc(O)cc3)nnn2-c2nonc2N)cc1	-	-	-	-	-	-	-	-	-	-
Cc1cc(C)c(S(=O)(=O)N2CCc3ccccc32)c(C)c1	.	-	-	0.9	-	-	-	-	-	-
CCn1c(SCC(O)c2ccccc2)nnc1-c1ccccc1 (configuration not stated)	.	-	-	-	-	-	.	.	.	.
CC[n+]1ccccc1/C=C/c1ccc(N(C)C)cc1	-	-	-	.	-	-	.	.	.	.
O=C(CNC(=O)c1nn(Cc2ccccc2)c(=O)c2ccccc12)Nc1ccc(F)c(F)c1F	-	-	-	0.9	-	.	-	-	-	-
O=C(c1ccc(Cl)cc1)[C@@H]1[C@@H]2C(=O)N(c3ccc(Cl)cc3)C(=O)[C@@H]2C2c3ccccc3C=NN21 (some centres not stated)	.	-	-	0.6	-	-	-	-	-	-
COc1ccc(N2CCN(CCCn3ccc(NC(=O)OCc4ccccc4)nc3=O)CC2)cc1	-	-	-	.	-	.	.	.	.	.
CN(CCc1ccccn1)C(=O)c1ccc(OC(F)(F)F)cc1	-	-	-	0.8	-	-	-	-	-	-
CCc1c(-c2ccc(F)cc2F)ncn1CCc1ccccc1OC	.	-	.	.	.	.	.	.	.	.
CCC(C)NC(=O)c1ccc(CSc2nc3ccncc3n2Cc2ccc(F)cc2)cc1 (configuration not stated)	-	.	-	-	-	-	-	-	-	-
CCOC(=O)c1c(-c2cccs2)csc1NC(=O)CC(C)C	-	-	-	-	-	-	.	.	.	.
O=C1NC[C@@H](CCCCN2C[C@H](Cc3ccc(O)cc3)N(CCc3ccccc3)C(=O)C2=O)N(Cc2ccccc2)C1=O	.	-	.	.	.	.	.	.	.	.
NNC(=O)C1c2ccccc2Oc2ccccc21	.	-	-	-	-	-	.	.	.	.
COc1ccc(Cn2nnc3c(=O)[nH]c(C4CCN(S(=O)(=O)c5ccc(C)cc5)CC4)nc32)cc1	.	-	-	-	-	-	-	-	-	-
O=C(NCC1CCCO1)c1ccc(Br)c(S(=O)(=O)N2CCOCC2)c1 (configuration not stated)	-	-	-	24	-	.	-	-	-	-
